As a reminder, the MIC is the lowest concentration that inhibits growth of the organism. Lower therefore signals a more susceptible organism. The IC50 is the concentration that gives 50% inhibition.

In brackets after ≈: the same amount, converted by molar mass.

The test system of data set [1] is Mycobacterium kansasii. Briefly: Antimycobacterial activity against Mycobacterium kansasii isolate 6509/96 after 21 days by micromethod. In kind it is functional. The note with it: isolate 6509/96, 504 h. The essentials:
(§1)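 MIC in Šula's semisynthetic medium at 37 °C, read after 7, 14 and 21 days. Inoculum is strain dilution 10^-4; 235/80 is a collection strain and 6509/96 a clinical isolate. Compounds are added as DMSO solutions at 500, 250, 125, 62.5, 32, 16, 8, 4, 2, 1 and 0.5 µM. INH (in sterile water) and PAS are the reference drugs.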

Data set [2] in a line: Selectivity index, ratio of IC50 for human HepG2 cells to MIC for Mycobacterium tuberculosis H37Rv after 21 days. In kind it is toxicity, cell-based. The note with it: HepG2 cells versus Mycobacterium tuberculosis H37Rv, read-out: Selectivity Index. In short, it runs like this:
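HepG2 cells (passages 33-37) seeded at 1 × 10^4 per well and treated next day with 0.1–100 µM in triplicate. After 24 h at 37 °C, 5% CO2, MTS reagent added for 2 h and absorbance read at 490 nm. IC50 taken from viability relative to untreated control, then divided by the 21-day H37Rv MIC.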

The test system of data set [3] is Mycobacterium kansasii. Briefly: Antimycobacterial activity against Mycobacterium kansasii isolate 235/80 after 14 days by micromethod. Format: functional. The note with it: isolate 235/80, 336 h. The essentials: as §1
Data set [4] relates to Mycobacterium kansasii. Briefly: Antimycobacterial activity against Mycobacterium kansasii isolate 235/80 after 7 days by micromethod. In kind it is functional. The note with it: isolate 235/80, 168 h. The essentials:
as §1

A short description of data set [5]: Cytotoxicity against human HepG2 cells assessed as reduction in cell viability after 24 hrs by MTS assay. In kind it is toxicity, cell-based. The essentials:
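HepG2 cells (passages 33-37) are grown in MEM with 10% FBS, L-glutamine and non-essential amino acids. They are seeded at 1 × 10^4 cells/well and treated next day with 0.1-100 µM in triplicate for 24 h at 37 °C, 5% CO2. MTS reagent is added for 2 h and A490 read.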
On the technique in general: Tetrazolium assays rely on reduction of a dye to a coloured formazan, in cell work by metabolically active cells.

Data set [6] has as its system Mycobacterium tuberculosis. Briefly: Antimycobacterial activity against Mycobacterium tuberculosis H37Rv My 331/88 after 21 days by micromethod. In kind it is functional. The note with it: H37Rv My 331/88, 504 h. The essentials: (§2)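 MIC micromethod in Šula's semisynthetic medium at 37 °C, read after 14 and 21 days. Compounds added as DMSO solutions at 500 down to 0.5 µM (twofold-type series: 500, 250, 125, 62.5, 32, 16, 8, 4, 2, 1, 0.5 µM). Isoniazid standard given in sterile water.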

The subject of data set [7] is Mycobacterium avium. Briefly: Antimycobacterial activity against Mycobacterium avium My 330/80 after 21 days by micromethod. The note with it: My 330/80, 504 h. In kind it is functional. In short, it runs like this:
(§3)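 M. avium My 330/80 (collection strain) inoculated at 10^-5 dilution into Šula's semisynthetic medium. Compounds added from DMSO solutions at 500, 250, 125, 62.5, 32, 16, 8, 4, 2, 1 and 0.5 µM. MIC determined by micromethod at 37 °C, read after 14 and 21 days.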

Data set [8] concerns Mycobacterium kansasii. Briefly: Antimycobacterial activity against Mycobacterium kansasii isolate 6509/96 after 7 days by micromethod. In kind it is functional. The note with it: isolate 6509/96, 168 h. The essentials: as §1
Data set [9] has as its system Mycobacterium avium. Briefly: Antimycobacterial activity against Mycobacterium avium My 330/80 after 14 days by micromethod. Conditions: My 330/80, 336 h. Format: functional. The essentials:
as §3

In data set [10] the test system is Mycobacterium tuberculosis. Briefly: Antimycobacterial activity against Mycobacterium tuberculosis H37Rv My 331/88 after 14 days by micromethod. The note with it: H37Rv My 331/88, 336 h. In kind it is functional. In short, it runs like this: as §2
The test system of data set [11] is Mycobacterium kansasii. Briefly: Antimycobacterial activity against Mycobacterium kansasii isolate 6509/96 after 14 days by micromethod. In kind it is functional. Conditions: isolate 6509/96, 336 h. In short, it runs like this: as §1
The subject of data set [12] is Mycobacterium kansasii. Briefly: Antimycobacterial activity against Mycobacterium kansasii isolate 235/80 after 21 days by micromethod. The note with it: isolate 235/80, 504 h. In kind it is functional. In short, it runs like this:
as §1

`O=C(Nc1ccc(Br)cc1)c1cc(Cl)c(Cl)cc1O`: the MIC with Mycobacterium kansasii [1] stood at 8 µM (≈ 2.89 µg/mL); against Mycobacterium kansasii [3] it was 8 µM (≈ 2.89 µg/mL); in the data set with Mycobacterium kansasii [4], 8 µM (≈ 2.89 µg/mL); in data set [6] it was 4 µM (≈ 1.44 µg/mL); against Mycobacterium avium [7] it was 32 µM (≈ 11.6 µg/mL); against Mycobacterium kansasii [8], 8 µM (≈ 2.89 µg/mL). Besides, the MIC in the data set with Mycobacterium avium [9] stood at 32 µM (≈ 11.6 µg/mL); in data set [10] it was 2 µM (≈ 0.722 µg/mL); against Mycobacterium kansasii [11] it was 8 µM (≈ 2.89 µg/mL); in the data set with Mycobacterium kansasii [12], 8 µM (≈ 2.89 µg/mL). In data set [2], the selectivity ratio at 504 h was found to be 5.35. The IC50 at 24 h in data set [5] worked out at 21.4 µM.

For `O=C(Nc1ccc(Cl)c(Cl)c1)c1cc(Br)c(Cl)cc1O`, the MIC with Mycobacterium kansasii [1] is 8 µM (≈ 3.16 µg/mL); in the data set on Mycobacterium kansasii [3], 8 µM (≈ 3.16 µg/mL); in the data set with Mycobacterium kansasii [4], 8 µM (≈ 3.16 µg/mL); in [6], 4 µM (≈ 1.58 µg/mL); with Mycobacterium avium [7] it was 125 µM (≈ 49.4 µg/mL); against Mycobacterium kansasii [8] it was 8 µM (≈ 3.16 µg/mL). For the same molecule, the MIC is 125 µM (≈ 49.4 µg/mL) against Mycobacterium avium [9], 2 µM (≈ 0.791 µg/mL) in data set [10], 8 µM (≈ 3.16 µg/mL) in the data set on Mycobacterium kansasii [11] and 8 µM (≈ 3.16 µg/mL) against Mycobacterium kansasii [12]. For the same molecule, the selectivity ratio at 504 h in data set [2] was 1.91. In addition, in data set [5], the IC50 at 24 h was 7.65 µM.

As to `O=C(Nc1ccc(C(F)(F)F)cc1)c1cc(Br)c(Cl)cc1O`, the MIC was 4 µM (≈ 1.58 µg/mL) against Mycobacterium kansasii [1]; 4 µM (≈ 1.58 µg/mL) against Mycobacterium kansasii [3]; 4 µM (≈ 1.58 µg/mL) in the data set on Mycobacterium kansasii [4]; 2 µM (≈ 0.789 µg/mL) in [6]; 62.5 µM (≈ 24.7 µg/mL) with Mycobacterium avium [7]; 4 µM (≈ 1.58 µg/mL) with Mycobacterium kansasii [8]. Further, the MIC with Mycobacterium avium [9] amounted to 32 µM (≈ 12.6 µg/mL); in data set [10], 1 µM (≈ 0.395 µg/mL); with Mycobacterium kansasii [11] it was 4 µM (≈ 1.58 µg/mL); with Mycobacterium kansasii [12], 4 µM (≈ 1.58 µg/mL). Moreover, the selectivity ratio at 504 h in data set [2] stood at 5.52. In data set [5], the IC50 at 24 h is 11 µM.

Consider `O=C(Nc1ccc(Br)cc1)c1cc(Br)c(Cl)cc1O`, for which the MIC with Mycobacterium kansasii [1] was determined as 8 µM (≈ 3.24 µg/mL); against Mycobacterium kansasii [3] it was 8 µM (≈ 3.24 µg/mL); against Mycobacterium kansasii [4], 4 µM (≈ 1.62 µg/mL); in data set [6], 4 µM (≈ 1.62 µg/mL); in the data set with Mycobacterium avium [7], 32 µM (≈ 13 µg/mL); with Mycobacterium kansasii [8] it was 8 µM (≈ 3.24 µg/mL). Besides, the MIC in the data set with Mycobacterium avium [9] is 32 µM (≈ 13 µg/mL); in [10] it was 2 µM (≈ 0.811 µg/mL); against Mycobacterium kansasii [11], 8 µM (≈ 3.24 µg/mL); in the data set with Mycobacterium kansasii [12] it was 8 µM (≈ 3.24 µg/mL). Besides, in [2], the selectivity ratio at 504 h came to 2.71. Moreover, in data set [5], the IC50 at 24 h is 10.8 µM.

`O=C(Nc1ccc(Cl)c(Cl)c1)c1cc(Cl)c(Cl)cc1O`: the MIC with Mycobacterium kansasii [1] came out at 8 µM (≈ 2.81 µg/mL); in the data set with Mycobacterium kansasii [3] it was 8 µM (≈ 2.81 µg/mL); against Mycobacterium kansasii [4], 4 µM (≈ 1.4 µg/mL); in [6] it was 2 µM (≈ 0.702 µg/mL); with Mycobacterium avium [7], 62.5 µM (≈ 21.9 µg/mL); against Mycobacterium kansasii [8], 8 µM (≈ 2.81 µg/mL). For the same molecule, the MIC in the data set on Mycobacterium avium [9] was found to be 62.5 µM (≈ 21.9 µg/mL); in data set [10] it was 2 µM (≈ 0.702 µg/mL); against Mycobacterium kansasii [11] it was 8 µM (≈ 2.81 µg/mL); in the data set with Mycobacterium kansasii [12], 8 µM (≈ 2.81 µg/mL). The selectivity ratio at 504 h in data set [2] is 6.21. For the same molecule, the IC50 at 24 h in data set [5] amounted to 12.4 µM.

With `O=C(Nc1ccc(C(F)(F)F)cc1)c1cc(Cl)c(Cl)cc1O`, the MIC stood at 8 µM (≈ 2.8 µg/mL) against Mycobacterium kansasii [1]; 8 µM (≈ 2.8 µg/mL) with Mycobacterium kansasii [3]; 4 µM (≈ 1.4 µg/mL) against Mycobacterium kansasii [4]; 2 µM (≈ 0.7 µg/mL) in data set [6]; 62.5 µM (≈ 21.9 µg/mL) in the data set on Mycobacterium avium [7]; 4 µM (≈ 1.4 µg/mL) in the data set on Mycobacterium kansasii [8]. Besides, the MIC against Mycobacterium avium [9] turned out to be 62.5 µM (≈ 21.9 µg/mL); in [10] it was 2 µM (≈ 0.7 µg/mL); in the data set with Mycobacterium kansasii [11], 8 µM (≈ 2.8 µg/mL); against Mycobacterium kansasii [12], 8 µM (≈ 2.8 µg/mL). Further, in data set [2], the selectivity ratio at 504 h came to 4.94. For the same molecule, the IC50 at 24 h in data set [5] stood at 9.87 µM.

As to `O=C(Nc1cc(C(F)(F)F)cc(C(F)(F)F)c1)c1cc(Cl)c(Cl)cc1O`, the MIC stood at 16 µM (≈ 6.69 µg/mL) in the data set with Mycobacterium kansasii [1]; 8 µM (≈ 3.34 µg/mL) in the data set on Mycobacterium kansasii [3]; 8 µM (≈ 3.34 µg/mL) with Mycobacterium kansasii [4]; 2 µM (≈ 0.836 µg/mL) in [6]; 32 µM (≈ 13.4 µg/mL) against Mycobacterium avium [7]; 8 µM (≈ 3.34 µg/mL) against Mycobacterium kansasii [8]. For the same molecule, the MIC turned out to be 32 µM (≈ 13.4 µg/mL) in the data set on Mycobacterium avium [9], 2 µM (≈ 0.836 µg/mL) in [10], 16 µM (≈ 6.69 µg/mL) against Mycobacterium kansasii [11] and 16 µM (≈ 6.69 µg/mL) with Mycobacterium kansasii [12]. Also, the selectivity ratio at 504 h in data set [2] was found to be 2.43. Besides, the IC50 at 24 h in data set [5] worked out at 4.86 µM.

For the origin of these results see ChEMBL document CHEMBL3877325, “Novel salicylanilides from 4,5-dihalogenated salicylic acids: Synthesis, antimicrobial activity and cytotoxicity” (Bioorg Med Chem, 2017).
